G6PDH CS: counter-screen for G6PDH assay hits: L. mesenteroides G6PDH inhibition; 0.12% of 200,000 active; AID 1020; Purified L. mesenteroides G6PDH, diaphorase/resazurin coupled fluorescence, 45 min; inhibition, % at 5 µM
Lmaj promast: reduces viability of Leishmania major promastigotes; resazurin fluorescence viability; inhibition, % at 10 µM; 9% of 200,000 active; AID 1063;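 further: promastigotes grown with compound for 44 hours at 28 °C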
Diaph inh CS: counter-screen for diaphorase-based assays: diaphorase inhibitors and chemical oxidizers. diaphorase resazurin-to-resorufin fluorescence, NADH, 16 min; bacterial (C. kluyveri) enzyme, not human. 0.69% of 190,000 active. inhibition, % at 20 µM. AID 1217;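 active means primary screen inhibition at 20 µM above a set limit, cut at about 50% in these data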
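Assay system: diaphorase enzyme from Clostridium kluyveri; Input: enzyme working solution with 0.14 U/mL diaphorase; Timing: 16 min at room temperature; Technique: resorufin fluorescence, excitation 544 nm, emission 590 nm; Benchmarks: positive control minus NADH, DMSO neutral control.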
WT yeast gro inh: growth inhibition of WT yeast, mitochondrial fusion screen; AID 1362; 2.1% of 190,000 active; mitochondrial fusion phenotypic screen, WT strain; inhibition, % at 10 µM; in the data active means inhibition above about 58%; tested in S. cerevisiae
Diaph act CS: counter-screen for diaphorase-based assays: diaphorase activators and chemical reducers; Diaphorase/resazurin coupled assay, resorufin fluorescence, 16 min; active compounds read high; 1 = vehicle wells, 0 = NADH-free wells; activation factor at 20 µM; 0.005% of 190,000 active; AID 1229;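 active means diaphorase activity raised at least twofold by the compound at 20 µM; inactive means activation factor below 2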
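Assay system: Purified diaphorase enzyme from Clostridium kluyveri | Amount: Enzyme 0.07 U/mL final | Dosing: Compound 20 µM once, DMSO 1% | Timing: 16 min reaction at room temperature | Detection: Fluorescence, excitation 544 nm and emission 590 nm | Evaluation: Higher resorufin formation from activation or reduction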
Hits are given with their value. This is a sample that favours compounds with a hit; in the whole collection about 11% have one here. Unless noted, no stated cut-off is given here; in the data, active means inhibition above about 50%; inactive means the rest.

COc1cc(OC)cc(C(=O)N[C@H](C(=O)Nc2ccc3c(c2)OCO3)C(C)C)c1 was read as G6PDH CS inactive, Lmaj promast inactive, Diaph inh CS inactive, WT yeast gro inh inactive and Diaph act CS inactive.
Screening COc1ccc(NC(=O)c2cccc(-n3c(C)ccc3C)c2)c(OC)c1 returned G6PDH CS inactive, Lmaj promast 63.2, Diaph inh CS inactive, WT yeast gro inh inactive and Diaph act CS inactive.
CCN(CC)CCNC(=S)N1CCn2c(nc3ccccc32)C1 was read as G6PDH CS inactive, Lmaj promast inactive, Diaph inh CS inactive, WT yeast gro inh inactive and Diaph act CS inactive.
O=C(Nc1ccc(O)c(C(=O)O)c1)c1ccc2c(c1)C(=O)N(CC1CCCO1)C2=O (configuration not stated) was read as G6PDH CS inactive, Lmaj promast inactive, Diaph inh CS inactive, WT yeast gro inh inactive and Diaph act CS inactive.
COc1ccccc1NC(=S)NCCSc1ccc(C)cc1 was read as G6PDH CS inactive, Lmaj promast inactive, Diaph inh CS inactive, WT yeast gro inh 71 and Diaph act CS inactive.
For CCOc1cc(CNCCN2CCOCC2)ccc1OCc1ccccc1Cl the results were G6PDH CS inactive, Lmaj promast 98.2, Diaph inh CS inactive, WT yeast gro inh inactive and Diaph act CS inactive.
Screening C=CCNC(=S)NCc1cccnc1 returned G6PDH CS inactive, Lmaj promast 80.0, Diaph inh CS inactive, WT yeast gro inh inactive and Diaph act CS inactive.
Screening CN(CC(=O)Nc1ccc(C(N)=O)cc1)CC(=O)Nc1ccccc1Cl returned G6PDH CS inactive, Lmaj promast 50.8, Diaph inh CS inactive, WT yeast gro inh inactive and Diaph act CS inactive.
For COC(=O)/C=C/c1ccc(OC(=O)c2ccncc2)cc1 the results were G6PDH CS inactive, Lmaj promast inactive, Diaph inh CS inactive, WT yeast gro inh inactive and Diaph act CS inactive.
`COc1ccc(Cl)c2c1[nH]c1nc(SCc3ccccn3)nnc12` gave G6PDH CS inactive, Lmaj promast 52, Diaph inh CS inactive, WT yeast gro inh inactive and Diaph act CS inactive.
Screening CC(=O)c1c(C(C)=O)c(C)n(-c2cccc3cccnc23)c1C returned G6PDH CS inactive, Lmaj promast inactive, Diaph inh CS inactive, WT yeast gro inh inactive and Diaph act CS inactive.
Cc1cc(N2CCOCC2)n2nc(C)c(-c3ccccc3)c2n1 was read as G6PDH CS inactive, Lmaj promast inactive, Diaph inh CS inactive, WT yeast gro inh inactive and Diaph act CS inactive.
Screening O=C(OCc1cccc([N+](=O)[O-])c1)c1ccc2ccccc2n1 returned G6PDH CS inactive, Lmaj promast inactive, Diaph inh CS inactive, WT yeast gro inh inactive and Diaph act CS inactive.
COc1ccc(Oc2ccc(S(=O)(=O)N3CCCCC3)cc2S(=O)(=O)N2CCCCC2)cc1 was read as WT yeast gro inh inactive.
For CCCCCOC(=O)Nc1ccc(S(=O)(=O)Nc2cccc([N+](=O)[O-])c2)cc1 the results were G6PDH CS inactive, Lmaj promast 62, Diaph inh CS inactive, WT yeast gro inh inactive and Diaph act CS inactive.
`CCn1c(SCc2ccccc2)nnc1-c1ccc(S(=O)(=O)N2CCCCC2)cc1` gave G6PDH CS inactive, Lmaj promast 99, Diaph inh CS inactive, WT yeast gro inh inactive and Diaph act CS inactive.
`Cc1cc(C(=O)N/N=C/c2ccccn2)n[nH]1` gave G6PDH CS inactive, Lmaj promast inactive, Diaph inh CS inactive, WT yeast gro inh inactive and Diaph act CS inactive.
`CC1CCCCN1C(=S)Nc1ccc2nc3n(c(=O)c2c1)CCCCC3` (configuration not stated) gave G6PDH CS inactive, Lmaj promast 59, Diaph inh CS inactive, WT yeast gro inh inactive and Diaph act CS inactive.
`CC(C)(C)n1nnnc1C(c1cccs1)N(Cc1cccnc1)Cc1ccco1` (configuration not stated) gave G6PDH CS inactive, Lmaj promast 79.1, Diaph inh CS inactive, WT yeast gro inh inactive and Diaph act CS inactive.
`COc1cc(/C=C/C(=O)O)cc(S(=O)(=O)Nc2ccc3c(c2)OCO3)c1OC` gave G6PDH CS inactive, Lmaj promast inactive, Diaph inh CS inactive, WT yeast gro inh inactive and Diaph act CS inactive.
Screening O=C(CN1CCCCC1)Nc1ccc(S(=O)(=O)N2CCOCC2)cc1 returned G6PDH CS inactive, Lmaj promast 96.8, Diaph inh CS inactive, WT yeast gro inh inactive and Diaph act CS inactive.
O=C(CSc1n[nH]c(=O)[nH]c1=O)N/N=C/c1ccccc1 was read as G6PDH CS inactive, Lmaj promast 56, Diaph inh CS inactive, WT yeast gro inh inactive and Diaph act CS inactive.
`CCn1c(O)c(N=NC(=O)c2ccc(CSc3nncn3C)cc2)c2ccccc21` gave G6PDH CS inactive, Lmaj promast inactive, Diaph inh CS inactive, WT yeast gro inh inactive and Diaph act CS inactive.
Screening COc1ccc(C2=CSC3=C(C(=O)c4cccc(S(=O)(=O)N(C)C)c4)CCN23)cc1 returned G6PDH CS inactive, Lmaj promast inactive, Diaph inh CS inactive, WT yeast gro inh inactive and Diaph act CS inactive.
CC(=O)N(Cc1c(C)nn(-c2ccccc2)c1Cl)c1ccc(Cl)cc1 was read as G6PDH CS inactive, Lmaj promast inactive, Diaph inh CS inactive, WT yeast gro inh inactive and Diaph act CS inactive.
COc1ccc(C(=O)C2CCCN(C(=O)c3cc(C)nc(C)n3)C2)cc1OC (configuration not stated) was read as G6PDH CS inactive, Lmaj promast inactive, Diaph inh CS inactive, WT yeast gro inh inactive and Diaph act CS inactive.
For CCOC(=O)c1cnc(SC)nc1Nc1cccc(F)c1 the results were G6PDH CS inactive, Lmaj promast inactive, Diaph inh CS inactive, WT yeast gro inh inactive and Diaph act CS inactive.
O=c1c2c(nc3c(-c4ccc(Cl)cc4)c[nH]n13)CCCC2 was read as G6PDH CS inactive, Lmaj promast 100.2, Diaph inh CS inactive, WT yeast gro inh inactive and Diaph act CS inactive.
For COC(=O)CCC/C=C1/SCC(NC(=O)c2ccccc2)/C1=N/O (configuration not stated) the results were G6PDH CS inactive, Lmaj promast inactive, Diaph inh CS inactive, WT yeast gro inh inactive and Diaph act CS inactive.
For COc1cccc(-n2c(CN3CCN(c4ccccn4)CC3)nc3ccc([N+](=O)[O-])cc3c2=O)c1 the results were G6PDH CS inactive, Lmaj promast inactive, Diaph inh CS inactive, WT yeast gro inh inactive and Diaph act CS inactive.
Cc1[nH]nc2c1/C(=N/O)CC(c1ccccc1)C2 (configuration not stated) was read as G6PDH CS inactive, Lmaj promast inactive, Diaph inh CS inactive, WT yeast gro inh inactive and Diaph act CS inactive.
CNC(=S)N1CCN(C(=O)c2ccco2)CC1 was read as G6PDH CS inactive, Lmaj promast 75.1, Diaph inh CS inactive, WT yeast gro inh inactive and Diaph act CS inactive.
Cc1ccc(Cl)cc1NC(=O)COC(=O)c1ccc(COc2ccc3c(C)cc(=O)oc3c2)cc1 was read as G6PDH CS inactive, Lmaj promast 55, Diaph inh CS inactive, WT yeast gro inh inactive and Diaph act CS inactive.

Assay outcomes as filed in PubChem BioAssay.
